# Test results as given in ChEMBL document CHEMBL4024792, “(N-Hydroxycarbonylbenylamino)quinolines as Selective Histone Deacetylase 6 Inhibitors Suppress Growth of Multiple Myeloma in Vitro and in Vivo” (J Med Chem, 2018).
# Active and inactive are the calls of the source. The rule behind the calls is not given here.
# Experiments:
# [1] = test system: RPMI-8226; assay: Induction of apoptosis in human RPMI8226 cells at 5 uM after 24 hrs in presence of bortezomib by Annexin V/propidium iodide staining based flow cytometry; type: functional, cell-based
# [2] = Stability in Sprague-Dawley rat hepatocytes assessed as parent compound remaining at 10 uM after 60 mins by LC-MS/MS analysis; type: ADME, cell-based, Hepatocyte; conditions: read-out: Stability
# Method in brief: (§1)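 Cryopreserved hepatocytes (Sprague-Dawley rat, beagle dog, human) incubated with compound at 10 µM, 37 °C, for up to 4 h. About 0.5×10^6 cells/well for rat and dog, 0.24×10^6 for human.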
# [3] = Intrinsic clearance in Sprague-Dawley rat hepatocytes at 10 uM by LC-MS/MS analysis; type: ADME, cell-based, Hepatocyte; conditions: read-out: CLH; method in brief: as §1
# [4] = test system: Salmonella typhimurium; assay: Mutagenicity in Salmonella typhimurium TA98 assessed as increase in number of revertant colonies at 3 to 3000 ug/plate in presence of S9 fraction by Ames test; type: toxicity; conditions: salmonella enterica subsp. enterica serovar typhimurium
# Method in brief: (§2)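 Ames test, TA98 and TA100. Overnight broth cultures preincubated 20 min at 35-37 °C with compound (DMSO stock) plus Aroclor 1254-induced rat liver S9 mix or PBS, then plated in top agar with 0.05 mM histidine/biotin. Final 3-3000 µg/plate; revertants counted after 72 h at 37 °C. ≥3-fold over vehicle = mutagenic; ≤50% = cytotoxic.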
# [5] = test system: Salmonella typhimurium; assay: Mutagenicity in Salmonella typhimurium TA100 assessed as increase in number of revertant colonies at 3 to 3000 ug/plate in presence of S9 fraction by Ames test; type: toxicity; conditions: salmonella enterica subsp. enterica serovar typhimurium; method in brief: as §2
# [6] = test system: Salmonella typhimurium; assay: Mutagenicity in Salmonella typhimurium TA98 assessed as increase in number of revertant colonies at 3 to 3000 ug/plate in absence of S9 fraction by Ames test; type: toxicity; conditions: salmonella enterica subsp. enterica serovar typhimurium; method in brief: as §2
# [7] = test system: NCI-H929; assay: Cell cycle arrest in human NCI-H929 cells assessed as accumulation at S phase at 5 uM after 24 hrs in presence of bortezomib by propidium iodide staining based flow cytometry (reference value: 13.5%); type: functional
# [8] = test system: RPMI-8226; assay: Cell cycle arrest in human RPMI8226 cells assessed as accumulation at G0/G1 phase at 5 uM after 24 hrs by propidium iodide staining based flow cytometry (reference value: 44.67%); type: functional
# [9] = test system: U-266; assay: Cell cycle arrest in human U266 cells assessed as accumulation at G0/G1 phase at 5 uM after 24 hrs in presence of bortezomib by propidium iodide staining based flow cytometry (reference value: 40.29%); type: functional
# [10] = test system: U-266; assay: Cell cycle arrest in human U266 cells assessed as accumulation at G2/M phase at 5 uM after 24 hrs in presence of bortezomib by propidium iodide staining based flow cytometry (reference value: 35.13%); type: functional
# [11] = test system: U-266; assay: Induction of apoptosis in human U266 cells at 5 uM after 24 hrs by Annexin V/propidium iodide staining based flow cytometry; type: functional, cell-based
# [12] = test system: NCI-H929; assay: Cell cycle arrest in human NCI-H929 cells assessed as accumulation at sub-G1 phase at 5 uM after 24 hrs in presence of bortezomib by propidium iodide staining based flow cytometry (reference value: 5.59%); type: functional
# [13] = test system: NCI-H929; assay: Cell cycle arrest in human NCI-H929 cells assessed as accumulation at G0/G1 phase at 5 uM after 24 hrs in presence of bortezomib by propidium iodide staining based flow cytometry (reference value: 49.39%); type: functional
# [14] = Stability in human hepatocytes assessed as parent compound remaining at 10 uM after 60 mins by LC-MS/MS analysis; type: ADME, cell-based, Hepatocyte; conditions: read-out: Stability; method in brief: as §1
# [15] = test system: NCI-H929; assay: Cell cycle arrest in human NCI-H929 cells assessed as accumulation at G2/M phase at 5 uM after 24 hrs in presence of bortezomib by propidium iodide staining based flow cytometry (reference value: 31.63%); type: functional
# [16] = test system: Mus musculus; assay: Toxicity in Balb/c mouse assessed as change in body weight at 50 to 200 mg/kg, ip administered once daily for 1 week measured for 1 week; type: organism-based; conditions: in vivo, 168 h
# Method in brief: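 Male 8-week balb/c mice, ten per dose, given compound ip once daily for 7 days at 50, 100 or 200 mg/kg, then monitored one week. Body weight recorded over 14 days. MTD = highest dose with no drug-related moribund state or death and weight loss under 20%.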
# [17] = test system: RPMI-8226; assay: Cell cycle arrest in human RPMI8226 cells assessed as accumulation at sub-G1 phase at 5 uM after 24 hrs by propidium iodide staining based flow cytometry (reference value: 12.25%); type: functional
# [18] = Stability in beagle dog hepatocytes assessed as parent compound remaining at 10 uM after 60 mins by LC-MS/MS analysis; type: ADME, cell-based, Canis lupus familiaris, Hepatocyte; conditions: read-out: Stability; method in brief: as §1
# [19] = test system: RPMI-8226; assay: Cell cycle arrest in human RPMI8226 cells assessed as accumulation at G2/M phase at 5 uM after 24 hrs by propidium iodide staining based flow cytometry (reference value: 23.94%); type: functional
# [20] = test system: RPMI-8226; assay: Cell cycle arrest in human RPMI8226 cells assessed as accumulation at S phase at 5 uM after 24 hrs by propidium iodide staining based flow cytometry (reference value: 19.53%); type: functional
# [21] = test system: U-266; assay: Cell cycle arrest in human U266 cells assessed as accumulation at G2/M phase at 5 uM after 24 hrs by propidium iodide staining based flow cytometry (reference value: 35.13%); type: functional
# [22] = Apparent permeability from basolateral to apical side in human Caco2 cells at 10 uM after 2 hrs by LC-MS/MS analysis; type: ADME, cell-based; conditions: Caco-2
# Method in brief: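 Caco-2 cells seeded at 8.4 × 10^4 cells/cm2 on polycarbonate inserts for 21 days. For A→B, donor was apical (HBSS/MES pH 6.5, 10 µM compound) and receiver basolateral (HBSS/HEPES pH 7.4). For B→A, donor was basolateral (HBSS/HEPES pH 7.4, 10 µM) and receiver apical (HBSS/MES pH 6.5). Incubated at 37 °C for 2 h. Receiver sampled at 30, 60, 90 and 120 min, donor at 0 and 120 min.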
# [23] = test system: U-266; assay: Induction of apoptosis in human U266 cells at 5 uM after 24 hrs in presence of bortezomib by Annexin V/propidium iodide staining based flow cytometry; type: functional, cell-based
# [24] = test system: Mus musculus; assay: Toxicity in nude mouse xenografted with human RPMI8226 cells assessed as change in body weight at 30 mg/kg, iv or ip administered for 5 days followed by 2 days off for 35 days; type: organism-based; conditions: in vivo
# Method in brief: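 Male 8-week nude mice implanted sc with 1×10^7 RPMI 8226 cells, randomized at ~200 mm3 (n = 8). […] Vehicle: 0.5% EtOH/0.5% Cremophor in 5% dextran.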
# [25] = test system: Salmonella typhimurium; assay: Mutagenicity in Salmonella typhimurium TA100 assessed as increase in number of revertant colonies at 3 to 3000 ug/plate in absence of S9 fraction by Ames test; type: toxicity; conditions: salmonella enterica subsp. enterica serovar typhimurium; method in brief: as §2
# [26] = Half life in human hepatocytes at 10 uM by LC-MS/MS analysis; type: ADME, cell-based, Hepatocyte
# Method in brief: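 Substrate depletion in cryopreserved hepatocytes (male SD rat, male beagle dog, human). Compound at 10 µM incubated at 37 °C for up to 4 h. Cell density approximately 0.5 × 10^6 hepatocytes/well for rat and dog, 0.24 × 10^6/well for human. Half-life and CLint derived from depletion; % remaining at 60 min also reported.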
# [27] = Intrinsic clearance in beagle dog hepatocytes at 10 uM by LC-MS/MS analysis; type: ADME, cell-based, Canis lupus familiaris, Hepatocyte; conditions: read-out: CLH; method in brief: as §1
# [28] = test system: U-266; assay: Cell cycle arrest in human U266 cells assessed as accumulation at sub-G1 phase at 5 uM after 24 hrs by propidium iodide staining based flow cytometry (reference value: 10.76%); type: functional
structure (smiles),measurement,setting,value
O=C(NO)c1ccc(CNc2cccc3cccnc23)cc1,Activity,[1],Active
same,"remaining at 1 h, 10 µM",[2],28.4%
same,CLint scaled at 10 µM,[3],151 mL/min/kg
same,Activity,[4],Non-Toxic
same,Activity,[5],Non-Toxic
same,Activity,[6],Non-Toxic
same,Activity,[7],8.6%
same,Activity,[8],41.95%
same,Activity,[9],25.75%
same,Activity,[10],21.52%
same,Activity,[11],Active
same,Activity,[12],74.13%
same,Activity,[13],15.77%
same,"remaining at 1 h, 10 µM",[14],86.4%
same,Activity,[15],1.73%
same,Activity,[16],Non-Toxic
same,Activity,[17],12.88%
same,"remaining at 1 h, 10 µM",[18],70.6%
same,Activity,[19],31.53%
same,Activity,[20],15.19%
same,Activity,[21],23.3%
same,"Papp B→A at 2 h, 10 µM",[22],20.1 ×10⁻⁶ cm/s
same,Activity,[23],Active
same,Activity,[24],Non-Toxic
same,Activity,[25],Non-Toxic
same,half-life at 10 µM,[26],4 h
same,CLint scaled at 10 µM,[27],39.6 mL/min/kg
same,Activity,[28],17.82%
